# The sample as a whole holds a higher share of hits than the screen did.
# H69AR inhibit – proliferation blockers of H69AR lung cancer cells, primary screen, cell-based, human, 86K library | H69AR lung tumor viability, ATP luminescence, 72 h; stronger effect = lower value | viability, % at 10 µM | 85,000 compounds, 6% hits;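 active = viability at or below 40%; inactive = viability above 40%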;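 also: multidrug resistant small cell line overexpressing MRP-1 efflux transporter; 100% = mean luminescence of untreated control wells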
# HCT116 PTEN-null – growth suppression of PTEN-null HCT116, primary screen, cell-based, CellTiter-Glo. viability, % at 10 µM. 140,000 compounds, 1.2% hits. HCT116 PTEN-null viability, 60 h; stronger effect = lower value;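 active = viability at or below a set limit, 4 SD under the median of all tested compounds, cut at about 3.7% in these data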;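 also: PTEN knockout HCT116 line with beta catenin targeted HCT116 as companion control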
# HUVEC inhibit – inhibitors of HUVEC proliferation, primary screen, cell-based, 384-well | CellTiter-Glo luminescence, 72 h; stronger effect = lower value | viability, % at 10 µM (by protocol) | 86,000 compounds, 1.1% hits | AID 648, 2007;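 active = viability at or below 30%; inactive = viability above 30%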;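 also: 100% = median luminescence of DMSO-only cell control wells on each plate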
# Lung fibro prol – antiproliferative effect on LL 47 fibroblasts – human, LL 47 cells, CellTiter-Glo luminescence, primary screen | LL 47 human lung fibroblast viability, ATP luminescence; stronger effect = lower value | viability, % at 10 µM | 85,000 compounds, 1.1% hits | AID 719, 2007;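 active = viability at or below 50% in the single dose screen; inactive = viability above 50%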;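 also: compound exposure lasted 72 h before the ATP readout; 100% = median luminescence of untreated cell-only wells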
#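 Test system: LL 47 human lung fibroblasts / Quantity: 1,150 cells in each well / Medium: IMEM growth medium with 15% fetal bovine serum / Incubation: 72 h compound exposure at 37 °C after overnight plating / Detection: CellTiter-Glo luminescence measuring cellular ATP / Read-out: % viability versus median cells-only luminescence / Benchmarks: cell-only wells, no compound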
# bCat KO growth – primary screen for growth suppressors in beta-catenin knockout HCT116 cells (colon tumor, human); HCT116 beta-catenin knockout viability, CellTiter-Glo, 60 h; stronger effect = lower value; viability, % at 10 µM; 140,000 compounds, 1.5% hits; AID 818, 2007;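 active = viability at or under a set limit, the compound median less 4 SD, cut at about 6% in these data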;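 also: 0% = Hyamine 1622 control at 20 µM and 100% = untreated cell control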
# Starred values were filed as active, the others as inactive; . = no result shown.
SMILES,H69AR inhibit,HCT116 PTEN-null,HUVEC inhibit,Lung fibro prol,bCat KO growth
Fc1ccc2c(c1)nnn2C1CCN(Cc2c(Cl)cccc2Cl)CC1,88,72,89,96,83
CCN(CC)CCCNC(=O)c1c(O)c2ccccc2n(Cc2ccccc2)c1=O,9.1*,47,100,74,39
O=C(c1c[nH]cc1-c1ccccc1)c1cccc2ccccc12,84,79,77,60,70
CC1(C)C(=O)C=C[C@]2(C)[C@H]3CC[C@@]4(C)[C@H](c5ccoc5)OC(=O)[C@H]5O[C@]54[C@]3(C)[C@H](O)C[C@@H]12,.,14,.,.,14
Fc1ccc2c(c1)nnn2C1CCN(Cc2nnnn2C2CCCCC2)CC1,27*,92,97,92,92
Cc1nn(Cc2ccc(Cl)cc2Cl)c(Cl)c1C(=O)NC1CCCc2ccccc21 (stereo unspecified),.,57,.,.,67
O=c1[nH]c(=S)n(C2CC2)c(O)c1C=Nc1cccc(C(F)(F)F)c1,.,86,.,.,81
O=c1c2ccccc2nc(-c2ccoc2)n1-c1ccccc1Cl,34*,34,86,98,36
Cc1ccc(Cn2nnnc2CN2CCC(n3nnc4cc(C)ccc43)CC2)cc1,27*,43,65,90,47
COc1ccc(Cn2c(N)c(C(=O)NCc3ccco3)c3nc4ccccc4nc32)cc1,38*,29,70,77,52
CCn1c(O)c(/C(C)=N/N2CCCCC2c2cccnc2)c(=O)[nH]c1=S (stereo unspecified),.,69,.,.,70
Nc1c(C(=O)NCc2ccco2)c2nc3ccccc3nc2n1Cc1ccc(F)cc1,22*,6,70,85,55
C/C(=N\Nc1cccc2ccccc12)c1c(O)n(Cc2ccccc2)c(=O)[nH]c1=O,.,70,.,.,76
CCN(CC)CCNC(=O)c1c(O)c2ccccc2n(Cc2ccccc2)c1=O,27*,64,107,90,49
Cc1ccc(Cn2nnnc2CN2CCC(n3nnc4cc(C(F)(F)F)ccc43)CC2)cc1,2.0*,43,54,75,47
COc1ccccc1-n1c(-c2ccoc2)nc2ccccc2c1=O,.,82,.,.,90
FC(F)(F)c1ccc2c(c1)nnn2C1CCN(Cc2nnnn2Cc2ccccc2)CC1,.,42,70,93,55
CCOC(=O)c1c(-n2c(C)cc(C=C3C(=O)NC(=S)NC3=O)c2C)sc2c1CCCC2,.,5,.,.,3.8*
Cc1ccc(NC(=O)CN2C(=O)CN=C(c3ccccc3)c3cc(Cl)ccc32)cc1,25*,47,85,85,44
